pEC50: −log10 of the molar value. ≈ marks a conversion by molar mass, not a printed value. Calls of active or inactive are those of the source. No cut-off for these calls is given here.

What is called LC50 is the concentration lethal to half of the exposed cells or organisms. Low readings indicate a more lethal substance, high ones a less lethal substance. In general, pEC50 refers to the EC50 on a negative log10 scale, so that one unit is a factor of ten. What is called MIC is the least concentration at which growth counts as inhibited.

One series concerns Artemia. Kind of series: (§1) Toxicity in brine shrimp. To be noted: in vivo. The format is organism-based. The gist of the method: (§2)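 Brine shrimp lethality. LC50 in μg/mL, taken from single experiments with four concentrations, each run in triplicate.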
The test system of another series is NCI-H460. Kind of series: Cytotoxicity against human H460 after 3 days by SRB assay. Type of series: functional, cell-based. Conditions: NCI-H460, 72 h. Background: Sulforhodamine B stains cellular protein and so reports cell mass.
Another series has as its system Aspergillus niger. Kind of series: Antimicrobial activity against Aspergillus niger after 3 days. Conditions: 72 h. The format is functional.
Series [1] can be described thus: as §1. The format is organism-based. Conditions: artemia, in vivo. In short, it runs like this:
as §2

Another series relates to SF-268. Put plainly: cells. The format is functional, cell-based. To be noted: Homo sapiens, SF-268, 72 h.
A further series concerns Micrococcus luteus. Put plainly: Antimicrobial activity against Micrococcus luteus after 3 days. Type of series: functional. Conditions: 72 h.
In series [2] the test system is Mycolicibacterium smegmatis. Put plainly: Antimicrobial activity against Mycobacterium smegmatis after 3 days. The format is functional. To be noted: 72 h.
For the next series, the system named is Saccharomyces cerevisiae. Kind of series: Antimicrobial activity against Saccharomyces cerevisiae after 3 days. Type of series: functional. To be noted: 72 h.
In a further series the test system is MCF7. Put plainly: Cytotoxicity against human MCF7 after 3 days by SRB assay. Type of series: functional, cell-based. Conditions: MCF7, 72 h.
Series [3] is filed under the species Rattus norvegicus. Kind of series: Displacement of [3H]flunitrazepam from GABAA in rat cerebral cortical 10 uM. The gist of the method: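 Rat cortical membrane homogenate in 50 mM sodium phosphate/200 mM NaCl pH 7.4. Duplicates, 500 μL final volume: 50 μg protein, test compound 10 μM, 1.0 μM GABA, 1.0 nM [3H]flunitrazepam. Nonspecific binding defined with 10 μM clonazepam. After 1 h at rt, filtered over PEI-soaked GF/B and counted. Net binding change versus basal is given as % of the 10 μM allopregnanolone response.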

Series [4] is filed under the species Rattus norvegicus. Put plainly: Displacement of […] from GABAA in rat cerebral cortical at 10 uM. The gist of the method: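 Rat cerebral cortex membranes (sucrose homogenate, differential centrifugation, washed in 50 mM sodium phosphate/200 mM NaCl pH 7.4). Duplicate wells, 500 μL final volume: 50 μg protein, test compound 10 μM, 5.0 μM GABA, 2.0 nM [35S]TBPS. Nonspecific binding defined with 200 μM picrotoxin. Incubation 1 h at rt, then GF/B vacuum filtration and scintillation counting. Net change versus basal is reported as % of 10 μM allopregnanolone.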

Turning to `COc1cc2c(c(OC)c1OC)-c1ccc(OC)c(=O)cc1[C@@H](NC(C)=O)CC2` (stereo in doubt) [COLCHICINE], the median lethal concentration (LC50) in the series with Artemia worked out at 2.8 µg/mL (≈ 7.01 µM).
`CN[C@H]1CCc2cc(OC)c(OC)c(OC)c2-c2ccc(OC)c(=O)cc21` [DEMECOLCINE]: the pEC50 with NCI-H460 was 6.16; with SF-268, 5.21; in the series with MCF7, 6.22. Also, the minimal inhibitory concentration (MIC) (in the series with Aspergillus niger; with Micrococcus luteus; in series [2]; in the series on Saccharomyces cerevisiae) was greater than 500 µg/mL throughout. For the same compound, in [1], the LC50 was 61 µg/mL (≈ 164 µM).
As to `COc1c2c(cc3c1-c1ccc(OC)c(=O)cc1[C@@H](NC(C)=O)CC3)OCO2`, the negative logarithm of the EC50 (pEC50) with NCI-H460 was 7.23; in the series on SF-268, 7.01; in the series with MCF7 it was 7.21. Besides, the MIC (against Aspergillus niger; against Micrococcus luteus; in [2]; with Saccharomyces cerevisiae) was greater than 500 µg/mL throughout. The Activity in the series listed under Rattus norvegicus [3] and in the series listed under Rattus norvegicus [4] was 50% each time. The 50% lethal concentration (LC50) in series [1] was determined as 7.7 µg/mL (≈ 20.1 µM).
Regarding `COc1ccc2c(c1O)[C@@H](NC(C)=O)CCc1cc(OC)c(OC)c(OC)c1-2`, the pEC50 is 6.59 with NCI-H460, 6.43 with SF-268 and 6.70 with MCF7. The MIC (with Aspergillus niger; against Micrococcus luteus; in series [2]; in the series with Saccharomyces cerevisiae) was greater than 500 µg/mL each time. For the same compound, the Activity in the series filed under Rattus norvegicus [3] and in the series filed under Rattus norvegicus [4] was 50% throughout. Also, the LC50 in [1] amounted to 48.8 µg/mL (≈ 126 µM).
In the case of `CN[C@H]1CCc2cc(O)c(O)c(OC)c2-c2ccc(OC)c(=O)cc21`, the values for the negative-log EC50 (pEC50) with NCI-H460, in the series on SF-268 and in the series with MCF7 were 3.67, 4.10 and 3.89, respectively. Besides, the minimal inhibitory concentration (MIC) (against Aspergillus niger; in the series with Micrococcus luteus; in [2]; against Saccharomyces cerevisiae) was greater than 500 µg/mL each time. The same compound gave an LC50 in [1] of 88.2 µg/mL (≈ 257 µM).
As to `COc1cc2c(c(OC)c1OC)-c1ccc(OC)c(=O)cc1[C@@H](NC(C)=O)CC2` (stereo in doubt; 1) [COLCHICINE], the negative logarithm of the EC50 (pEC50) was 7.52 with NCI-H460, 7.60 with SF-268 and 7.80 in the series on MCF7. For the same compound, the MIC (in the series with Aspergillus niger; in the series with Micrococcus luteus; in [2]; against Saccharomyces cerevisiae) was greater than 500 µg/mL each time. In [1], this compound displayed an LC50 of 3.7 µg/mL (≈ 9.26 µM).
Consider `COC1=C2c3ccc(OC)c(=O)cc3[C@H]3CC4(C)N3C24C=C(O)C1=O` (stereo not given in full) [DEMECOLCINONE], for which the negative logarithm of the EC50 (pEC50) in the series on NCI-H460 is 4.50; with SF-268, 4.55; in the series with MCF7, 4.54. Besides, the MIC (in the series with Aspergillus niger; with Micrococcus luteus; in series [2]; in the series with Saccharomyces cerevisiae) was greater than 500 µg/mL throughout. The 50% lethal concentration (LC50) in [1] is 79.3 µg/mL (≈ 234 µM).
`COc1c(O)cc2c(c1OC)-c1ccc(OC)c(=O)cc1[C@@H](NC(C)=O)CC2` [3-DESMETHYLCOLCHICIN] showed a 50% lethal concentration (LC50) in series [1] of 74.6 µg/mL (≈ 194 µM).
On to `CN[C@H]1CCc2cc(O)c(OC)c(OC)c2-c2ccc(OC)c(=O)cc21`, for which the negative logarithm of the EC50 (pEC50) in the series on NCI-H460 is 5.96; with SF-268, 5.49; with MCF7, 6.10. The MIC (with Aspergillus niger; in the series on Micrococcus luteus; in series [2]; in the series on Saccharomyces cerevisiae) was greater than 500 µg/mL in each case. This compound yielded a median lethal concentration (LC50) in series [1] of 71.5 µg/mL (≈ 200 µM).
As to `CC[C@@]1(O)C(=O)OCc2c1cc1n(c2=O)Cc2cc3ccccc3nc2-1` [CAMPTOTHECIN], the values for the pEC50 with NCI-H460, in the series with SF-268 and with MCF7 were 8.16, 7.23 and 7.14, respectively.
For `COC1=C[C@@H]2C3=C([C@@H]2C1=O)[C@@H](NC(C)=O)CCc1cc(OC)c(OC)c(OC)c13`, the pEC50 with NCI-H460 is 5.68; in the series with SF-268 it was 5.49; in the series with MCF7, 5.82. In addition, the minimum inhibitory concentration (MIC) (with Aspergillus niger; in the series on Micrococcus luteus; in series [2]; in the series on Saccharomyces cerevisiae) was greater than 500 µg/mL throughout. This compound came in with an LC50 in series [1] of 74.6 µg/mL (≈ 187 µM).
For the compound `CC(=O)[C@H]1CC[C@H]2[C@@H]3CC[C@H]4C[C@H](O)CC[C@]4(C)[C@H]3CC[C@]12C`, the outcome in the series listed under Rattus norvegicus [3] and in the series filed under Rattus norvegicus [4] was Active.

Source of the values: ChEMBL document CHEMBL1142575, “New colchicinoids from a native Jordanian meadow saffron, colchicum brachyphyllum: isolation of the first naturally occurring dextrorotatory colchicinoid” (J Nat Prod, 2005).
